This note sets out measurements from ChEMBL document CHEMBL3774373, “Activity and Predicted Nephrotoxicity of Synthetic Antibiotics Based on Polymyxin B” (J Med Chem, 2016).

The nature of data set [1]: Cytotoxicity against HK2 cells assessed as LDH release by Western blot analysis. The format is cell-based, HK-2. The settings on record: human, hk-2.
Another data set deals with HEK293. The experiment in a line: Cytotoxicity against HEK293 cells after 24 hrs by resazurin assay. It counts as cell-based. The note with it: human, hek293, 24 h. In general terms: The colour change of resazurin is a common sign of viable cells or microbes.
Data set [2] is described as follows: Cytotoxicity against HK2 cells assessed as GGT release by Western blot analysis. The settings on record: human, hk-2. The format is cell-based, HK-2.
Another data set concerns HepG2. Nature of the data set: (§1) Cytotoxicity against human HepG2 cells after 24 hrs by resazurin assay. It counts as cell-based. The note with it: hepg2, 24 h.
The test system of data set [3] is Pseudomonas aeruginosa. Nature of the data set: Antibacterial activity against clinical isolate polymyxin resistant Pseudomonas aeruginosa PA9704 after 18 hrs by 2 fold serial dilution method. The settings on record: PA9704, 18 h. The format is functional. The method, boiled down:
(§2)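 Polymyxin-resistant clinical isolates were grown overnight at 37 °C in NB or MHB with shaking, diluted 50-fold in MHB and grown 1.5–3 h to mid-log phase. The inoculum was 5×10^5 CFU/mL. Compounds were 2-fold broth serial dilutions, final 32 to 0.015 μg/mL; the polymyxin controls ran 128–0.06 μg/mL. The MIC was the lowest concentration with no visible growth after 18 h at 37 °C.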

Data set [4] relates to Escherichia coli. Nature of the data set: Antibacterial activity against Escherichia coli after 24 hrs by macrobroth dilution method. It counts as functional. For orientation: In broth dilution the organism is exposed to a series of concentrations in liquid medium.
Data set [5] has as its system Pseudomonas aeruginosa. The experiment in a line: Antibacterial activity against Pseudomonas aeruginosa ATCC 27853 after 18 hrs by 2 fold serial dilution method. It counts as functional. The note with it: ATCC 27853, 18 h. The method, boiled down:
(§3)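 Overnight cultures in nutrient or Mueller Hinton broth at 37 °C with shaking, diluted 50-fold into fresh MHB and grown 1.5–3 h to mid-log. Inoculum 5×10^5 CFU/mL in 2-fold serial dilutions, final range 32 to 0.015 μg/mL. MIC read visually after 18 h at 37 °C as the lowest concentration with no visible growth.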

Data set [6] deals with Pseudomonas aeruginosa. Nature of the data set: Antibacterial activity against clinical isolate polymyxin resistant Pseudomonas aeruginosa FADDI-PA070 after 18 hrs by 2 fold serial dilution method. The format is functional. The note with it: FADDI-PA070, 18 h. The method, boiled down: as §2
Data set [7] has as its system Staphylococcus aureus. The experiment in a line: microbe, parasite or virus in culture. The settings on record: ATCC 25923, 18 h.
Data set [8] concerns Klebsiella pneumoniae. The experiment in a line: Antibacterial activity against multidrug resistant Klebsiella pneumoniae ATCC 700603 after 18 hrs by 2 fold serial dilution method. The note with it: Klebsiella pneumoniae, 700603, 18 h. It counts as functional. The method, boiled down: (§4)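 Overnight cultures at 37 °C in nutrient or Mueller Hinton broth with shaking were diluted 50-fold in MHB and grown 1.5–3 h to mid-log phase. The inoculum was 5×10^5 CFU/mL in MHB. Compounds were 2-fold serially diluted, final 32 to 0.015 μg/mL. After 18 h at 37 °C, the MIC was read visually as the lowest concentration with no visible growth.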

Data set [9] relates to Acinetobacter baumannii. Nature of the data set: Antibacterial activity against clinical isolate carbapenem and polymyxin resistant Acinetobacter baumannii Ptyela 100734512:2 after 18 hrs by 2 fold serial dilution method. The format is functional. The settings on record: Ptyela 100734512:2, 18 h. The method, boiled down: as §2
Data set [10] relates to Pseudomonas aeruginosa. The experiment in a line: Antibacterial activity against Pseudomonas aeruginosa after 24 hrs by macrobroth dilution method. It counts as functional.
In data set [11] the test system is Klebsiella pneumoniae. The experiment in a line: Antibacterial activity against Klebsiella pneumoniae ATCC 13883 after 18 hrs by 2 fold serial dilution method. The format is functional. The settings on record: ATCC 13883, 18 h. The essentials: as §3
In data set [12] the test system is Klebsiella pneumoniae. The experiment in a line: Antibacterial activity against Klebsiella pneumoniae ATCC BAA-2146 expressing NDM-1 after 18 hrs by 2 fold serial dilution method. The settings on record: ATCC BAA-2146, 18 h. The format is functional. The method, boiled down:
as §4

Data set [13] concerns Staphylococcus aureus. The experiment in a line: Antibacterial activity against Staphylococcus aureus after 24 hrs by macrobroth dilution method. It counts as functional.
The test system of data set [14] is Klebsiella pneumoniae. The experiment in a line: Antibacterial activity against clinical isolate carbapenem and polymyxin resistant Klebsiella pneumoniae Koprana 100650661:1 after 18 hrs by 2 fold serial dilution method. The format is functional. The note with it: Koprana 100650661:1, 18 h. The essentials: as §2
A short description of data set [15]: as §1. The format is cell-based. The settings on record: HepG2 cells.
For data set [16], the system named is Acinetobacter baumannii. The experiment in a line: Antibacterial activity against Acinetobacter baumannii ATCC 19606 after 18 hrs by 2 fold serial dilution method. The format is functional. The settings on record: ATCC 19606, 18 h. The method, boiled down: as §3
For data set [17], the system named is Escherichia coli. Nature of the data set: Antibacterial activity against Escherichia coli ATCC 25922 after 18 hrs by 2 fold serial dilution method. It counts as functional. The note with it: ATCC 25922, 18 h. The essentials:
as §3

The test system of data set [18] is Klebsiella pneumoniae. The experiment in a line: Antibacterial activity against clinical isolate carbapenem and polymyxin resistant Klebsiella pneumoniae 138-16357-20362 after 18 hrs by 2 fold serial dilution method. It counts as functional. The note with it: 138-16357-20362, 18 h. The essentials:
as §2

Converted amounts (≈) assume the structure as drawn. Bridge positions count the residues as written; N and C are the ends. Square brackets hold non-standard residues; d marks the D form. Peptide text beside a SMILES is read from it. * marks the point of attachment. Octanoyl = CCCCCCCC(=O)*; Dab = NCC[C@H](N)C(=O)O

In the case of GENTAMICIN, the CC50 in [1] was 33 µg/mL; in the data set with HEK293, above 300 µM; in data set [2] it was 33 µg/mL; in the data set on HepG2 it was above 300 µM.

Regarding `CCCCCCCC(=O)N[C@@H](CCN)C(=O)N[C@H](C(=O)N[C@@H](CCN)C(=O)N[C@H]1CCNC(=O)[C@H]([C@@H](C)O)NC(=O)[C@H](CCNC(=O)[C@@H](N)CCCNC(=N)N)NC(=O)[C@H](CCN)NC(=O)[C@H](CC(C)C)NC(=O)[C@@H](Cc2ccccc2)NC(=O)[C@H](CCN)NC1=O)[C@@H](C)O` (Octanoyl-[Dab]T[Dab][Dab][Dab][dF]L[Dab][Dab](Arg)T; lactam 4-C), the MIC against Pseudomonas aeruginosa [3] is above 32 µg/mL; against Escherichia coli [4] it was 0.16 µg/mL (≈ 0.119 µM); against Pseudomonas aeruginosa [5], 32 µg/mL (≈ 23.8 µM); in the data set on Pseudomonas aeruginosa [6] it was above 32 µg/mL; in the data set with Staphylococcus aureus [7] it was above 32 µg/mL; against Klebsiella pneumoniae [8], 8 µg/mL (≈ 5.95 µM). Besides, the MIC against Acinetobacter baumannii [9] was above 32 µg/mL; in the data set on Pseudomonas aeruginosa [10], 0.03 µg/mL (≈ 0.0223 µM); in the data set on Klebsiella pneumoniae [11], 32 µg/mL (≈ 23.8 µM); with Klebsiella pneumoniae [12], 8 µg/mL (≈ 5.95 µM); in the data set with Staphylococcus aureus [13], 2 µg/mL (≈ 1.49 µM); with Klebsiella pneumoniae [14], above 32 µg/mL. The values for the MIC in the data set with Acinetobacter baumannii [16], with Escherichia coli [17] and with Klebsiella pneumoniae [18] were 16 µg/mL (≈ 11.9 µM), 32 µg/mL (≈ 23.8 µM) and above 32 µg/mL, respectively. For the same compound, the 50% cytotoxic concentration (CC50) at 24 h in data set [15] is above 300 µM.

One may read the CC50 as the concentration at which the toxic effect on the cells reaches its halfway point.
